From ChEMBL document CHEMBL2396599, “Design of cell-permeable stapled peptides as HIV-1 integrase inhibitors” (J Med Chem, 2013)
Starred links: 1 amine or outer side, 2 acyl side, 3 side chain; linkers in the order of their positions; H or OH if unused. Positions of bridges follow the written chain, without caps; N, C: chain ends. Non-standard residues stand in square brackets, D forms with d. Residues, ends and D or L forms follow the SMILES beside them. αMeNva(5-ylidene) = C[C@@](CCC=[*:3])(N[*:1])C(=O)[*:2]; X1 = C[C@@](CCCCC=[*:3])(N[*:1])C(=O)[*:2]; X3 = C=CCCCC[C@](C)(N[*:1])C(=O)[*:2]; X2 = C=CC[C@](C)(N[*:1])C(=O)[*:2]; S5 = C=CCCC[C@](C)(N)C(=O)O

Key:
[1] = biological target: T1, Human immunodeficiency virus type 1 integrase (Human immunodeficiency virus 1, UniProt Q7ZJM1); assay: Inhibition of wild type HIV-1 integrase strand transfer activity after 30 mins
Method in brief: (§1)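 IC₅₀ is the concentration giving 50% inhibition of HIV-1 integrase enzymatic activity, determined separately for 3′-processing and for strand transfer.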

[2] = biological target: T1, Human immunodeficiency virus type 1 integrase; assay: Inhibition of wild type HIV-1 integrase 3' processing activity after 30 mins; method in brief: as §1
[3] = Therapeutic index, ratio of CC50 for human MT4 cells to EC50 for Human immunodeficiency virus 1; format: cell-based; details: read-out: Ratio CC50/EC50
Method in brief: (§2)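 Antiviral activity taken as the concentration giving 50% protection of HIV-1-infected MT-4 cells. Cytotoxicity was read as 50% cell death in the same cells. Therapeutic index = CC₅₀/EC₅₀.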

[4] = Cytotoxicity against human MT4 cells by MTT assay; format: cell-based
Method in brief: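 CC₅₀ was the concentration causing 50% death of MT-4 cells, in the same cells used for the HIV-1 cytoprotection assay. This value feeds the CC₅₀/EC₅₀ ratio.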

[5] = biological target: T1, Human immunodeficiency virus type 1 integrase; assay: Inhibition of HIV-1 His6-tagged integrase assessed as inhibition of LEDGF/p75-integrase interaction incubated 30 mins prior to flag-tagged LEDGF/p75 addition measured after 1 hr by AlphaScreen assay
Method in brief: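 IC₅₀ is the concentration giving 50% inhibition of the interaction between LEDGF/p75 and HIV-1 integrase.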

[6] = system: Human immunodeficiency virus 1; assay: Antiviral activity against Human immunodeficiency virus 1 infected in human MT4 cells assessed as inhibition of virus-induced cytopathic effect by MTT assay; format: functional, organism-based; details: Human immunodeficiency virus 1, MT4; method in brief: as §2
[7] = system: Human immunodeficiency virus; assay: Antiviral activity against AMD3100-resistant Human immunodeficiency virus; format: functional, organism-based; details: Human immunodeficiency virus 1
MT4 = assay: Cellular uptake in human MT4 cells at 10 to 500 uM after 1 hr by confocal microscopy; format: ADME, cell-based; details: mt4, 1 h
Method in brief: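 Fluorescein-labelled peptides were incubated with MT-4 cells for 1 h. Confocal z-stacks were taken at 0.3 step, with FITC excited at 488 nm and a cell-membrane dye at 543 nm.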

[8] = Drug uptake in human PANC1 cell nucleus at 40 uM after 1 to 3 hrs by Draq5 staining-based confocal microscopy; format: ADME; details: panc-1, 40 µM
Method in brief: (§3)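 CEM, HCT116 and Panc-1 cells were treated with the fluorescein-labelled stapled peptide for 3 h. Uptake was imaged by confocal microscopy with Draq5 nuclear staining.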

[9] = Cellular uptake in human HCT116 cell cytoplasm at 40 uM after 1 to 3 hrs by Draq5 staining-based confocal microscopy; format: ADME; details: hct-116, 40 µM; method in brief: as §3
[10] = Drug uptake in human CEM cell nucleus at 40 uM after 1 to 3 hrs by Draq5 staining-based confocal microscopy; format: ADME; details: ccrf-cem; method in brief: as §3
[11] = Drug uptake in human HCT116 cell nucleus at 40 uM after 1 to 3 hrs by Draq5 staining-based confocal microscopy; format: ADME; details: hct-116, 40 µM; method in brief: as §3
[12] = Cellular uptake in human CEM cytoplasm at 40 uM after 1 to 3 hrs by Draq5 staining-based confocal microscopy; format: ADME; method in brief: as §3
[13] = Cellular uptake in human PANC1 cell cytoplasm at 40 uM after 1 to 3 hrs by Draq5 staining-based confocal microscopy; format: ADME; details: panc-1, 40 µM; method in brief: as §3

T1 sequence (Q7ZJM1 whole entry): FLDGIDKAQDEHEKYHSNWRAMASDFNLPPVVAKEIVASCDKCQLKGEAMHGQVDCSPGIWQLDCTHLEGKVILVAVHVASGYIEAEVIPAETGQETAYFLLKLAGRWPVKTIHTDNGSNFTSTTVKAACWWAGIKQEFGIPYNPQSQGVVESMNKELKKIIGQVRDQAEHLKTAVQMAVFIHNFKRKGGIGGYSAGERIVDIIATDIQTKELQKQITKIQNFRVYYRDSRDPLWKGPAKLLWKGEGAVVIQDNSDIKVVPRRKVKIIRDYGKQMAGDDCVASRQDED

## C=CCCC[C@](C)(NC(=O)CNC(=O)[C@H](C)NC(=O)[C@H](CC(C)C)NC(=O)[C@](C)(CCCC=C)NC(=O)[C@H](CC(C)C)NC(=O)[C@H](CC(C)C)NC(=O)[C@H](Cc1ccccc1)NC(=O)[C@H](Cc1ccc(O)cc1)NC(=O)[C@H](C)NC(=O)[C@@H](N)[C@@H](C)O)C(=O)N[C@@H](Cc1c[nH]c2ccccc12)C(=O)O (H-TAYFLL[S5]LAG[S5]W-OH)
[1]
  IC50: > 100 µM
[2]
  IC50: > 100 µM

## CC(C)C[C@H](NC(=O)[C@H](Cc1ccccc1)NC(=O)[C@H](Cc1ccc(O)cc1)NC(=O)[C@H](C)NC(=O)[C@@H](N)[C@@H](C)O)C(=O)N[C@@H](CC(C)C)C(=O)N[C@@]1(C)CCC/C=C/CCC[C@@](C)(C(=O)N[C@@H](Cc2c[nH]c3ccccc23)C(=O)O)NC(=O)CNC(=O)[C@H](C)NC(=O)[C@H](CC(C)C)NC1=O (H-TAYFLL[S5]LAG[S5]W-OH; staple (E) 7-11)
[1]
  IC50: > 100 µM
[2]
  IC50: > 100 µM

## C=CCCC[C@](C)(NC(=O)[C@H](CC(C)C)NC(=O)[C@@H](NC(=O)[C@H](CC(C)C)NC(=O)[C@](C)(CCCC=C)NC(=O)[C@H](Cc1ccccc1)NC(=O)[C@H](Cc1ccc(O)cc1)NC(=O)[C@H](C)NC(=O)[C@@H](N)[C@@H](C)O)[C@@H](C)CC)C(=O)NCC(=O)N[C@@H](CCCNC(=N)N)C(=O)N[C@@H](Cc1c[nH]c2ccccc12)C(=O)O (H-TAYF[S5]LIL[S5]GRW-OH)
[3]
  selectivity ratio: 1.6
[4]
  CC50: 18 µM
[5]
  IC50: > 100 µM
[1]
  IC50: 11 µM
[2]
  IC50: 15 µM
[6]
  EC50: 11 µM

## CC[C@H](C)[C@@H]1NC(=O)[C@H](CC(C)C)NC(=O)[C@@](C)(NC(=O)[C@H](Cc2ccccc2)NC(=O)[C@H](Cc2ccc(O)cc2)NC(=O)[C@H](C)NC(=O)[C@@H](N)[C@@H](C)O)CCC/C=C\CCC[C@@](C)(C(=O)NCC(=O)N[C@@H](CCCNC(=N)N)C(=O)N[C@@H](Cc2c[nH]c3ccccc23)C(=O)O)NC(=O)[C@H](CC(C)C)NC1=O (H-TAYF[S5]LIL[S5]GRW-OH; staple (Z) 5-9)
[3]
  selectivity ratio: 8
[7]
  EC50: 4.3 µM
[4]
  CC50: 41 µM
[5]
  IC50: 5 µM
[1]
  IC50: 25 µM
[2]
  IC50: 22 µM
[6]
  EC50: 5 µM

## CC(C)C[C@@H]1NC(=O)[C@H](CCCCN)NC(=O)[C@H](CC(C)C)NC(=O)[C@@](C)(NC(=O)[C@H](Cc2ccccc2)NC(=O)[C@H](Cc2ccc(O)cc2)NC(=O)[C@H](C)NC(=O)[C@@H](N)[C@@H](C)O)CCC/C=C\CCC[C@@](C)(C(=O)NCC(=O)N[C@@H](CCCNC(=N)N)C(=O)N[C@@H](Cc2c[nH]c3ccccc23)C(=O)O)NC1=O (H-TAYF[S5]LKL[S5]GRW-OH; staple (Z) 5-9)
[3]
  selectivity ratio: 3
[4]
  CC50: 50 µM
[5]
  IC50: 14 µM
[1]
  IC50: 6 µM
[2]
  IC50: 9 µM
[6]
  EC50: 20 µM

## CC(C)C[C@@H]1NC(=O)[C@H](CCCCN)NC(=O)[C@H](CC(C)C)NC(=O)[C@@](C)(NC(=O)[C@H](Cc2ccccc2)NC(=O)[C@H](Cc2ccc(O)cc2)NC(=O)[C@H](C)NC(=O)[C@@H](N)[C@@H](C)O)CCCC/C=C/CCCC[C@@](C)(C(=O)NCC(=O)N[C@@H](CCCNC(=N)N)C(=O)N[C@@H](Cc2c[nH]c3ccccc23)C(=O)O)NC1=O (H-TAYF[X1]LKL[X1]GRW-OH; staple (E) 5-9)
[1]
  IC50: 44 µM
[2]
  IC50: 48 µM

## C=CC[C@](C)(NC(=O)[C@H](CC(C)C)NC(=O)[C@H](CCCCN)NC(=O)[C@H](CC(C)C)NC(=O)[C@](C)(CC=C)NC(=O)[C@H](Cc1ccccc1)NC(=O)[C@H](Cc1ccc(O)cc1)NC(=O)[C@H](C)NC(=O)[C@@H](N)[C@@H](C)O)C(=O)NCC(=O)N[C@@H](CCCNC(=N)N)C(=O)N[C@@H](Cc1c[nH]c2ccccc12)C(=O)O (H-TAYF[X2]LKL[X2]GRW-OH)
[1]
  IC50: > 111 µM
[2]
  IC50: > 333 µM

## C=CCCCC[C@](C)(NC(=O)[C@H](CC(C)C)NC(=O)[C@H](CCCCN)NC(=O)[C@H](CC(C)C)NC(=O)[C@](C)(CCCCC=C)NC(=O)[C@H](Cc1ccccc1)NC(=O)[C@H](Cc1ccc(O)cc1)NC(=O)[C@H](C)NC(=O)[C@@H](N)[C@@H](C)O)C(=O)NCC(=O)N[C@@H](CCCNC(=N)N)C(=O)N[C@@H](Cc1c[nH]c2ccccc12)C(=O)O (H-TAYF[X3]LKL[X3]GRW-OH)
[1]
  IC50: 43 µM
[2]
  IC50: 61 µM

## CC(C)C[C@@H]1NC(=O)[C@H](CCCCN)NC(=O)[C@H](CC(C)C)NC(=O)[C@@](C)(NC(=O)[C@H](Cc2ccccc2)NC(=O)[C@H](Cc2ccc(O)cc2)NC(=O)[C@H](C)NC(=O)[C@@H](N)[C@@H](C)O)CC/C=C/CC[C@@](C)(C(=O)NCC(=O)N[C@@H](CCCNC(=N)N)C(=O)N[C@@H](Cc2c[nH]c3ccccc23)C(=O)O)NC1=O (H-TAYF[αMeNva(5-ylidene)]LKL[αMeNva(5-ylidene)]GRW-OH; staple (E) 5-9)
[4]
  CC50: 40 µM
[5]
  IC50: 14 µM
[1]
  IC50: 83 µM
[2]
  IC50: 90 µM
[6]
  EC50: > 40 µM

## CC(C)C[C@H](NC(=O)[C@H](CCCCN)NC(=O)[C@H](CC(C)C)NC(=O)[C@]1(C)CCC/C=C\CCC[C@](C)(N)C(=O)N[C@@H](C)C(=O)N[C@@H](Cc2ccc(O)cc2)C(=O)N[C@@H](Cc2ccccc2)C(=O)N1)C(=O)N[C@@H](C)C(=O)NCC(=O)N[C@@H](CCCNC(=N)N)C(=O)N[C@@H](Cc1c[nH]c2ccccc12)C(=O)O (H-[S5]AYF[S5]LKLAGRW-OH; staple (Z) 1-5)
[3]
  selectivity ratio: 6
[4]
  CC50: 25 µM
[5]
  IC50: > 100 µM
[1]
  IC50: 19 µM
[2]
  IC50: 53 µM
[6]
  EC50: 4 µM

## CC(C)C[C@H](NC(=O)[C@H](CCCCN)NC(=O)[C@H](CC(C)C)NC(=O)[C@H](CC(C)C)NC(=O)[C@H](Cc1ccccc1)NC(=O)[C@H](Cc1ccc(O)cc1)NC(=O)[C@H](C)NC(=O)[C@@H](NC(=O)c1ccc2c(c1)C(=O)OC21c2ccc(O)cc2Oc2cc(O)ccc21)[C@@H](C)O)C(=O)N[C@@H](C)C(=O)NCC(=O)N[C@@H](CCCNC(=N)N)C(=O)N[C@@H](Cc1c[nH]c2ccccc12)C(=O)O (mixture of isomers)
MT4
  Drug uptake: Not Active
[3]
  selectivity ratio: 5
[4]
  CC50: 70 µM
[5]
  IC50: 25 µM
[1]
  IC50: 6.2 µM
[2]
  IC50: 17.5 µM
[6]
  EC50: 13 µM

## CC(C)C[C@@H]1NC(=O)[C@H](CCCCN)NC(=O)[C@H](CC(C)C)NC(=O)[C@@](C)(NC(=O)[C@H](Cc2ccccc2)NC(=O)[C@H](Cc2ccc(O)cc2)NC(=O)[C@H](C)NC(=O)[C@@H](NC(=O)c2ccc3c(c2)C(=O)OC32c3ccc(O)cc3Oc3cc(O)ccc32)[C@@H](C)O)CCC/C=C\CCC[C@@](C)(C(=O)NCC(=O)N[C@@H](CCCNC(=N)N)C(=O)N[C@@H](Cc2c[nH]c3ccccc23)C(=O)O)NC1=O (mixture of isomers)
MT4
  Drug uptake: Active
[3]
  selectivity ratio: > 11
[8]
  Drug uptake: Active
[4]
  CC50: > 125 µM
[9]
  Drug uptake: Active
[5]
  IC50: 25 µM
[1]
  IC50: 6 µM
[10]
  Drug uptake: Active
[2]
  IC50: 5 µM
[6]
  EC50: 11 µM
[11]
  Drug uptake: Active
[12]
  Drug uptake: Active
[13]
  Drug uptake: Active
